Reference: paper PMC11191573 (ACS Omega, 2024)

Tests used:
Aβ1–42 [1] = target: T1, Aβ1–42 (Homo sapiens, UniProt P05067); assay: Transmission electron microscopy of Aβ1–42 fibrils after ThT assay; assay type: biochemical; settings: 100 μM constituent, 50 μM Aβ1–42, 3 h incubation
Procedure, shortened: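 After the 3 h, 37 °C ThT assay (50 μM Aβ1−42, 100 μM constituent), 10 μL was spotted on a copper grid. It was stained with 2% aqueous uranyl acetate, blotted, air-dried and imaged by TEM at 120 kV.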

THP-1 cells = assay: MTT assay; assay type: cell-based, human; settings: 0, 0.1, 1 or 10 μM tested, 24 h
Procedure, shortened: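 THP-1 cells were plated at 5 × 10^4 cells/well and cultured 24 h at 37 °C. Medium containing 0, 0.1, 1 or 10 μM constituent was added for a further 24 h. Viability was measured with an MTT kit per the manufacturer's protocol and used to set nontoxic working concentrations.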

Aβ1–42 fibrils = Aβ1–42 fibrils (Homo sapiens, UniProt P05067); assay: Aβ fibril destabilization assay; assay type: biochemical; settings: 100 μM constituent, 50 μM Aβ1–42 fibrils, 37 °C, 5 h
Aβ1–42 fibrils, sequence (P05067 672-713): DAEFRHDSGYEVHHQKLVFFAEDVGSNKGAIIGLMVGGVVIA
Procedure, shortened: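 Aβ1−42 was pre-aggregated at 37 °C for 2 days, and fibril formation was confirmed by 1 h of stable ThT RFU. Constituent was then added (100 μM final; 50 μM Aβ1−42) and ThT fluorescence (Ex/Em 440/484 nm) was read for 5 h at 37 °C as in the aggregation assay. AUC was calculated. Mean ± SD, n = 3; Dunnett's test.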

Aβ1–42 [2] = target: T1, Aβ1–42; assay: ThT assay of Aβ1–42 aggregation; assay type: biochemical; settings: for Time course of RFU (curve shape) at lower concentrations: 25 and 50 μM constituent, data not shown; for Concentration dependence of activity in ThT assay: 25, 50, 100 μM
Procedure, shortened: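 Aβ1−42 was dissolved in 2 mM NaOH, lyophilized, then taken up in 20 mM phosphate buffer pH 7.4. Final concentrations were 50 μM Aβ1−42, 200 μM ThT and 100 μM constituent (25 and 50 μM for concentration dependence). Fluorescence (Ex 440/Em 484 nm) was read every 5 min for 3 h at 37 °C and blank-subtracted. Phenol red was the positive control and Aβ alone the negative. IC50 came from sigmoidal fitting. Mean ± SD, n = 3.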

Aβ1–42 [3] = target: T1, Aβ1–42; assay: PICUP oligomerization assay; assay type: biochemical; settings: 50 μM constituent (final), 25 μM Aβ
TNF mRNA in THP-1 cells = assay: RT-qPCR of TNF in Aβ1–42-stimulated THP-1 cells; assay type: cell-based, human; settings: 10 μM Aβ1–42, 24 h; ARA 0.1 μM, LPC 10 μM, LTN 0.1 μM, POA 10 μM, ZX 1 μM
Aβ1–42 [4] = target: T1, Aβ1–42; assay: FTIR spectroscopy of Aβ1–42 secondary structure; assay type: biochemical; settings: after ThT assay, mixed with Aβ1–42
Procedure, shortened: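 Samples came from completed ThT assays (50 μM Aβ1−42 ± 100 μM constituent, 37 °C, 3 h). 15 μL was dried on a diamond ATR prism at 25 °C, repeated twice. ATR-FTIR spectra were taken over 1500–1700 cm−1 with 100 s integration. The area under the parallel β-sheet absorbance band was integrated. Mean ± SD, n = 3; Dunnett's test.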

[5] = test system: IL 1B mRNA in THP-1 cells; assay: RT-qPCR of IL 1B in Aβ1–42-stimulated THP-1 cells; assay type: cell-based, human; settings: 10 μM Aβ1–42, 24 h; ARA 0.1 μM, LPC 10 μM, LTN 0.1 μM, POA 10 μM, ZX 1 μM
Caco-2 cells = settings: in vitro; cited from earlier work
[6] = test system: TNF protein in THP-1 cell culture media; assay: ELISA of TNF in supernatant of Aβ1–42-stimulated THP-1 cells; assay type: cell-based, human; settings: 10 μM Aβ1–42, 24 h; LTN 0.1 μM
Procedure, shortened: (§1)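 THP-1 cells were seeded at 5 × 10^5 cells/mL and differentiated to adherent macrophage-like cells (24 h). They were rested 24 h at 37 °C in RPMI-1640/10% FBS/1% P/S, then stimulated with 10 μM Aβ1−42 ± constituent for 24 h. Supernatant was assayed with human IL-1β or TNF-α sandwich ELISA kits, reading A450 and converting to pg/mL. Mean ± SE, n = 3; Tukey's test.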

[7] = test system: IL 1B protein in THP-1 cell culture media; assay: ELISA of IL 1B in supernatant of Aβ1–42-stimulated THP-1 cells; assay type: cell-based, human; settings: 10 μM Aβ1–42, 24 h; LTN 0.1 μM
Procedure, shortened: as §1

[8] = monkeys, after feeding; cited from earlier work
Aβ = settings: previously shown; cited from earlier work
Aβ1–42 [9] = target: T1, Aβ1–42; settings: previous paper; cited from earlier work

T1 sequence (P05067 672-713): as above

Molecule	Inhibition of Aβ1–42 aggregation observed by TEM (Aβ1–42 [1])	Optimal (nontoxic) concentration determined by MTT assay (THP-1 cells) [µM]	RFU of ThT during incubation with preformed Aβ1–42 fibrils (Aβ1–42 fibrils)	IC50 (Aβ1–42 [2]) [µM]	RFU at start of ThT assay (Aβ1–42 [2]; 100 μM ARA, 50 μM Aβ1–42)	Time course of RFU (curve shape) at lower concentrations (Aβ1–42 [2])	Inhibition of Aβ1–42 oligomerization (PICUP) (Aβ1–42 [3])	TNF mRNA induced by Aβ1–42 (TNF mRNA in THP-1 cells)	AUC of absorbances in the range of 1615–1645 cm^–1 (parallel β-sheet) (Aβ1–42 [4])	IL 1B mRNA induced by Aβ1–42 [5]	Intestinal absorption of LTN in the presence of LPC (Caco-2 cells)	Protein concentration of TNF in the supernatant [6]	Protein concentration of IL 1B in the supernatant [7]	Concentration of LTN in the brains [8]	Concentration dependence of activity in ThT assay (Aβ1–42 [2])	Inhibition of Aβ aggregation (Aβ)	Morphology of Aβ fibrils by TEM (Aβ1–42 [1])	Effect on Aβ1–42 aggregation (Aβ1–42 [9])
CCCCC/C=C\C/C=C\C/C=C\C/C=C\CCCC(=O)O [ARA, arachidonic acid]	inhibited Aβ1–42 aggregation	0.1	remained unchanged	37.4	approximately 25 RFU	did not improve	did not inhibit oligomerization	not suppressed	decrease	not suppressed								
CC1=C[C@H](O)CC(C)(C)[C@H]1/C=C/C(C)=C/C=C/C(C)=C/C=C/C=C(C)/C=C/C=C(C)/C=C/C1=C(C)C[C@@H](O)CC1(C)C [LTN, lutein]	inhibited the Aβ1–42 aggregation the most	0.1	remained unchanged	74		sigmoidal curve	did not inhibit oligomerization	suppressed	particular decrease	suppressed	increases	no difference was observed	suppressed	increases	concentration-dependent	inhibit Aβ aggregation		
CCCCCC/C=C\CCCCCCCC(=O)O [POA, palmitoleic acid]	inhibited Aβ1–42 aggregation	10	decreased				inhibited oligomerization	not suppressed		not suppressed					no concentration dependence		amorphous	
CC1=C(/C=C/C(C)=C/C=C/C(C)=C/C=C/C=C(C)/C=C/C=C(C)/C=C/C2=C(C)C[C@@H](O)CC2(C)C)C(C)(C)C[C@H](O)C1 [ZX, zeaxanthin]	inhibited Aβ1–42 aggregation	1	remained unchanged				inhibited oligomerization	not suppressed	decrease	not suppressed						inhibit Aβ aggregation		
L-α-lysophosphatidylcholine [LPC]	inhibited Aβ1–42 aggregation	10	remained unchanged			did not improve		not suppressed	particular decrease	not suppressed								facilitates Aβ1–42 aggregation
